Screen size: about 2,500 compounds; about 1,200 (48%) were called active.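 How the source made its calls: active means mean activation above the low control average plus 3 SD, as set in the primary screen (cut at about 12% in these data); inactive means the rest.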 So high a share suggests a set chosen from earlier hits. This is one part of the list.
target: Troponin I, cardiac muscle (Homo sapiens) + Troponin T, cardiac muscle (Homo sapiens) + Troponin C, slow skeletal and cardiac muscles (Homo sapiens) (UniProt P19429+P45379+P63316); experiment: calcium sensitizers of cardiac thin filaments – biochemical, IANBD-TnC fluorescence, triplicate, confirmation (AID 504383); settings: IANBD-labeled cardiac RTF, Ca2+ sensitivity fluorescence; at 7.2 µM; stronger effect = higher value; scaled from EC20 to saturating calcium; tested at EC20 calcium, 0.472 mM;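 further: 0% = DMSO at 0.472 mM calcium and 100% = DMSO at 2.9 mM calcium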
Summary of the method: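 Test system: labelled regulated thin filament protein complex. Dosing: single nominal compound dose of 7.2 µM. Benchmarks: EC20 and EC100 calcium wells. Read-out basis: fluorescence gain scaled between EC20 and EC100 calcium controls. Probe or stimulus: submaximal calcium at 0.472 mM (EC20). Technique: fluorescence. Times: 15 min compound exposure, 25 °C.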

SMILES	activation
Cc1ccc(-c2ccc(CO)o2)cc1N	92.6% (active)
N#C/C(=C\c1ccc(Sc2ccc(Cl)cc2)o1)c1nc2ccccc2[nH]1	7.23% (inactive)
CCN(CC(=O)Nc1ccccc1C(F)(F)F)C(=O)c1ccc(-n2nc(C)c(CCC(=O)OC)c2C)cc1	29.8% (active)
N#C/C(=C\c1ccc(O)c(O)c1)C(=O)NCCCc1ccccc1	4.22% (inactive)
CCCOc1ccc(-c2nn(-c3ccccc3)cc2/C=C2\SC(N)=NC2=O)cc1	-0.61% (inactive)
COC(=O)c1cc(NC(=O)c2ccccc2)c(=O)oc1C/C=N\OCc1ccc(Cl)cc1Cl	3.6% (inactive)
COc1ccc(/C=c2\s/c(=C/C(=O)c3ccc(C)cc3)[nH]c2=O)cc1OC	1.66% (inactive)
CC(C)NC(=O)C1CCCN(c2nnc(-n3cccc3)s2)C1 (centres undefined)	1270% (active)
C=CCOc1ccn(C)c(=O)n1	12.1% (active)
O=C(COC(=O)C1CCC1)NCc1ccccc1	286% (active)
O=C(c1ccccc1)c1ccc(O)cc1O	89.6% (active)
O=C(NCC1CCCO1)c1c(O)nc2sccn2c1=O (centres undefined)	17.7% (active)
N#C/C(=C/c1ccc(N2CCCCCC2)o1)c1cccc(F)c1	99.3% (active)
C=CCN1C(=O)/C(=C\C=C2\N(C)c3ccccc3C2(C)C)SC1=S	3.44% (inactive)
COc1ccc(/C=N/N=C2/CC(C)(C)Cc3n[nH]c(=O)cc32)cc1	955% (active)
N/C(COc1cc(Cl)cc(Cl)c1)=N\O	153% (active)
O=C(/C=C(O)/C=C/c1ccc(O)cc1)/C=C/c1ccc(O)cc1	10.7% (inactive)
COc1cc(NC(=O)[C@@H]2CCCN2S(=O)(=O)c2cccc3cccnc23)cc(OC)c1OC	7.77% (inactive)
CS(=O)(=O)Nc1nc2n(n1)C(c1ccccc1)C=C(c1ccc(Br)cc1)N2 (centres undefined)	35.8% (active)
O=C(O)c1ccccc1-c1c2cc(I)c(=O)c(I)c-2oc2c(I)c(O)c(I)cc12	5.23% (inactive)

SMILES	activation
COC(=O)C/C(O)=C(/N=Nc1cccc(C(F)(F)F)c1)C(=O)OC	9.06% (inactive)
O=c1[nH]c2ccccc2nc1/C=C/c1ccccc1	351% (active)
Fc1ccc(-c2[nH]ncc2CN(CC2CCC2)CC2CCCO2)c(F)c1 (centres undefined)	46.1% (active)
O=C(Nc1ccccc1N1CCOCC1)C1CCN(S(=O)(=O)c2ccccc2F)CC1	3.08% (inactive)
Cc1cc(N2CCCC2)ccc1/C=C1\NC(=S)N(C)C1=O	11.3% (inactive)
CCNC(=S)N/N=C/c1sc(N2CCCCC2)nc1-c1cccs1	1.11% (inactive)
COc1cc2cc(CN(Cc3cccnc3)C(=O)NCc3ccccc3)c(=O)[nH]c2cc1OC	324% (active)
CCN(CC)c1ccc2cc(S(=O)(=O)c3ccc(Cl)cc3)c(=O)oc2c1	372% (active)
COc1ccc(/C=N/NC(=O)c2cccc([N+](=O)[O-])c2)cc1O	15.3% (active)
COc1cccc2c1C(=O)c1c(O)c3c(c(O)c1C2=O)CC(O)(C(C)=NNC(=O)c1ccc(Cl)c(Cl)c1)CC3OC1CC(N)C(O)C(C)O1 (centres undefined)	5.43% (inactive)
O=C(NCCOc1ccccc1Cl)C(=O)Nc1ccccc1	11.1% (inactive)
COc1cccc2cc(-c3nc(-c4cccs4)cs3)c(=O)oc12	3.53% (inactive)
O=C(OCCN1CCCCC1)c1ccccc1Br	3.85% (inactive)
COc1cccc(C2C=C(c3ccc(Br)s3)Nc3ncnn32)c1OC (centres undefined)	5.02% (inactive)
CC/C(=N/Nc1cccc(C)c1)c1cnnc(SC)n1	12.7% (active)
COC(=O)c1c(-c2ccc(OC)c(OC)c2)csc1N	13% (active)
COc1ccc(/C=C/C(=O)c2nc3ccccc3n2CC(=O)c2ccc(OC)cc2)cc1	-1.84% (inactive)
CSCC(C)N1CCC(n2nccc2NC(=O)CCCc2ccccc2)CC1 (centres undefined)	162% (active)
CN1CCC[C@@H]1CCNC(=O)c1cccc2c1C(=O)c1ccc(N3CCCC3)cc1S2(=O)=O	-0.88% (inactive)
Cc1ccc(/C=C/C(=O)Nc2cccc3cccnc23)o1	20.6% (active)

SMILES	activation
O=C(Nc1ccc(C(=O)N2CCOCC2)cc1)Nc1cccc(Cl)c1	47.5% (active)
O=C1S/C(=C/c2ccc(N3CCOCC3)o2)C(=O)N1Cc1ccc(F)cc1	54.8% (active)
CCOC(=O)c1ccccc1-n1nnnc1C	1.99% (inactive)
CCN(CC)c1ccc(/C=C/c2cc(-c3ccccc3)c3ccccc3n2)cc1	19.4% (active)
COc1cc(/C=C(\C#N)C(=O)c2c[nH]c3ccccc23)cc(OC)c1O	5.75% (inactive)
Cc1ccc(C(C(=O)NC2CCCC2)N(C(=O)Cc2cccs2)c2cccc(C)c2C)o1 (centres undefined)	7.72% (inactive)
O=C1c2cccc3c(N4CCCCC4)ccc(c23)C(=O)N1c1ccc(O)cc1	10.7% (inactive)
Cc1nc2ccccc2n2c(O)c(CC(=O)O)cc12	15.2% (active)
CN1CCN(S(=O)(=O)c2cccc(C(=O)Oc3cccc(Br)c3)c2)CC1	11.4% (inactive)
O=C1c2cccc3c([N+](=O)[O-])ccc(c23)C(=O)N1Cc1cccnc1	3.03% (inactive)
CCN(CC)c1ccc(/C=C/c2cccc[n+]2C)c(OC)c1	63.4% (active)
CN1C(=O)c2cccc3c(N(C)C)ccc(c23)C1=O	223% (active)
CCN(CC)C(=O)C(=O)c1c(-c2ccccc2)[nH]c2ccccc12	20.5% (active)
O=C(c1ccco1)N1CCN(c2ncnc3c(-c4ccc(Cl)cc4)nsc23)CC1	112% (active)
Oc1ccccc1C=NN=Cc1c(O)ccc2ccccc12	6.43% (inactive)
Cc1nn(C)c(C(=O)N2CCc3ccccc32)c1Br	66.9% (active)
CCOC(=O)c1sc(N)c(C#N)c1COC(=O)CNC(=O)c1ccccc1	8.8% (inactive)
COc1cc(C2C3CN(C)CC=C3C(C#N)=C(N)C2(C#N)C#N)ccc1OC(C)C (centres undefined)	49.2% (active)
COc1cc(OC)c(-c2c3cc(O)c(=O)cc-3oc3cc(O)c(O)cc23)cc1OC	19.3% (active)
